Measurements reported in ChEMBL document CHEMBL3822411, “Non-Substrate Based, Small Molecule Inhibitors of the Human Isoprenylcysteine Carboxyl Methyltransferase” (Medchemcomm, 2016).

System: not listed separately
Test: Growth inhibition of human MIAPaCa2 cells expressing K-Ras G12C mutant after 5 days by MTT assay
Format: functional, cell-based
Settings: MIA PaCa-2, 120 h
Method in brief: (§1)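 MTT read-out; 1,000 cells per well seeded the day before, then medium replaced with inhibitor at increasing concentrations, 0.5% DMSO constant; 5 days at 37 °C. MTT (5 mg/mL solution) added for a further 4 h, formazan dissolved in DMSO, absorbance at 590 nm; mean absorbance per concentration plotted.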

| SMILES | IC50 [µM] |
| --- | --- |
| c1csc(C(=C2CCOCC2)c2ccc3ccccc3c2)c1 | 31.9 |

Biological target: Protein-S-isoprenylcysteine O-methyltransferase (Homo sapiens, UniProt O60725)
Test: Inhibition of human isoprenylcysteine carboxyl methyltransferase expressed in yeast His10myc3N-Icmt membranes using AFC substrate and [14C]-SAM and incubated for 30 mins by liquid scintillation counting based methyltransferase vapor diffusion assay
Format: cell membranes
Settings: not given
Method in brief: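 Crude yeast membranes (5 µg) in Tris-HCl 100 mM pH 7.4 with AFC 10 µM and [14C]-SAM 60 µM, compound at increasing concentrations, 5% DMSO; 37 °C 30 min, stopped with NaOH/SDS. Released radioactivity captured on filter paper over 2.5 h and counted. IC50 from specific activity (pmol/mg/min) versus concentration; three separate experiments in duplicate.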

Sequence of Protein-S-isoprenylcysteine O-methyltransferase (O60725 whole entry, the tested form may be a part): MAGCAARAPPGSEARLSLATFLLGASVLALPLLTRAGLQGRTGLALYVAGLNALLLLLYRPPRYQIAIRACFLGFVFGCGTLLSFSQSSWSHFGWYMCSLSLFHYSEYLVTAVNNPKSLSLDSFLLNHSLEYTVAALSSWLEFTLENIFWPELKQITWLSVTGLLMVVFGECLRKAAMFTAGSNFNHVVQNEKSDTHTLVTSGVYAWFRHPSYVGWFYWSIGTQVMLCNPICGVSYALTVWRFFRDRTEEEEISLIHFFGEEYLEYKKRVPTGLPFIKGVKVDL

| IC50 [µM] | SMILES |
| --- | --- |
| 0.4 | COC(=O)CCSC/C=C(\C)CCn1cc(CCc2ccc(-c3ccccc3)cc2)nn1 |
| 18 | Oc1c(C(c2cccs2)C2CCOCC2)ccc2ccccc12 (stereo not drawn) |
| 7.7 | Oc1c(C(=C2CCOCC2)c2cccs2)ccc2ccccc12 |
| > 50 | c1ccc(C(=C2CCOCC2)c2cccs2)cc1 |
| 14 | Oc1c(C(c2cccs2)C2CCOCC2)ccc2cccnc12 (stereo not drawn) |
| > 50 | OC(c1ccccc1)(c1cccs1)C1CCOCC1 (stereo not drawn) |
| > 50 | CN1CCC(C(c2ccc3ccccc3c2)c2cccs2)CC1 (stereo not drawn) |
| > 50 | c1ccc(C(=C2CCOCC2)c2ccc3ccccc3c2)cc1 |
| > 50 | O=C(c1ccc2ccccc2c1)C1CCOCC1 |
| > 50 | c1ccc2cc(CC3CCOCC3)ccc2c1 |

| SMILES | IC50 [µM] |
| --- | --- |
| c1csc(C(c2ccc3ccccc3c2)C2CCNCC2)c1 (stereo not drawn) | > 50 |

System: not listed separately
Test: Growth inhibition of human PANC1 cells expressing K-Ras G12D mutant after 5 days by MTT assay
Format: functional, cell-based
Settings: PANC-1, 120 h
Method in brief: as §1

| SMILES | IC50 [µM] |
| --- | --- |
| c1csc(C(=C2CCOCC2)c2ccc3ccccc3c2)c1 | 78 |
